Results from different studies.
Each line is one published result; the experiments were not run side by side.
PRMT3: Protein arginine N-methyltransferase 3 (PRMT3, Homo sapiens, UniProt O60678)
LDHA: L-lactate dehydrogenase A chain (LDHA, Homo sapiens, UniProt P00338)
MAOA: Amine oxidase [flavin-containing] A (MAOA, Homo sapiens, UniProt P21397)
ADRA1A: Alpha-1A adrenergic receptor (ADRA1A, Homo sapiens, UniProt P35348)
Rps6ka1: Ribosomal protein S6 kinase alpha-1 (Rps6ka1, Rattus norvegicus, UniProt Q63531)
CDKL2: Cyclin-dependent kinase-like 2 (CDKL2, Homo sapiens, UniProt Q92772)
GSR: Glutathione reductase, mitochondrial (GSR, Homo sapiens, UniProt P00390)

N=C(NCCCN)NCCCSC[C@H]1O[C@@H](n2cnc3c(NCCCc4ccccc4)ncnc32)[C@H](O)[C@@H]1O
inhibition (PRMT3; enzyme activity, inhibitor, fluorescence; 10 µM): 1.09%

COC(=O)CN=c1scc(-c2ccccc2)n1-c1ccccc1OC
inhibition (LDHA; enzyme activity, inhibitor, fluorescence; 100 µM, pH 7.2): 48%

CC[C@H](C)[C@H](NC(=O)[C@H](CCC(N)=O)NC(=O)[C@H](CC(C)C)NC(=O)[C@H](CCSC)NC(=O)[C@H](CCCCN)NC(=O)[C@H](CO)NC(=O)[C@H](CO)NC(=O)[C@H](CCSC)NC(=O)[C@H](CC(C)C)NC(=O)[C@H](CC(N)=O)NC(=O)[C@@H](NC(=O)[C@@H](NC(=O)[C@H](CO)NC(=O)[C@H](CC(C)C)NC(=O)[C@H](CS)NC(=O)[C@H](CCCNC(=N)N)NC(=O)[C@H](CC(=O)O)NC(=O)[C@H](Cc1c[nH]c2ccccc12)NC(=O)[C@H](Cc1ccccc1)NC(=O)[C@H](C)NC(=O)[C@H](CCC(=O)O)NC(=O)[C@@H](N)CCCCN)C(C)C)[C@@H](C)CC)C(=O)N[C@@H](CC(N)=O)C(=O)N[C@@H](C)C(=O)O
inhibition (Cyclin-dependent kinase 5, with p25 (CDK5, Homo sapiens, UniProt Q00535); enzyme activity, inhibitor, radiometric; 100 µM): 41%

N=C(NCCCSC[C@H]1O[C@@H](n2cnc3c(NCCCc4ccccc4)ncnc32)[C@H](O)[C@@H]1O)NC1CCCC1
inhibition (PRMT3; enzyme activity, inhibitor, fluorescence; 10 µM): -23.3%

N#Cc1ccc2c(ccn2CCC2CCN(C(=O)OC(C(F)(F)F)C(F)(F)F)CC2)c1
inhibition (Fatty-acid amide hydrolase 1 (Faah, Rattus norvegicus, UniProt P97612); enzyme activity, inhibitor; 10 µM): 45%

N#Cc1ccc(NC(=O)c2ccc(Cl)cc2)cc1
inhibition (MAOA; enzyme activity, inhibitor; 1 µM, 20 min): 72%

N=C(NCCCSC[C@H]1O[C@@H](n2cnc3c(NCCCc4ccccc4)ncnc32)[C@H](O)[C@@H]1O)Nc1ccccc1
inhibition (PRMT3; enzyme activity, inhibitor, fluorescence; 10 µM): 4.92%

COC(=O)CN=c1scc(-c2ccccc2)n1-c1ccc(OC)cc1
inhibition (LDHA; enzyme activity, inhibitor, fluorescence; 100 µM, pH 7.2): 49%

COc1cc(NC(C)=O)c(Cl)cc1C(=O)Nc1nccs1
inhibition (ADRA1A; cell-free assay; 10 µM): 13.9%

COc1cc([N+](=O)[O-])ccc1NC(=O)c1ccccc1O
inhibition (MAOA; enzyme activity, inhibitor; 1 µM, 20 min): 9%

CNC(=O)[C@@]12C[C@@H]1[C@@H](n1cnc3c(NC)nc(C#Cc4ccc(Cl)s4)nc31)[C@H](O)[C@@H]2O
inhibition (Translocator protein (Tspo, Rattus norvegicus, UniProt P16257); ligand displacement, radioligand; 10 µM): 60 to 70%

O=C(Nc1ccc(C(F)(F)F)cc1)c1cc(Cl)ccc1O
inhibition (MAOA; enzyme activity, inhibitor; 1 µM, 20 min): 82%

N=C(NCCCSC[C@H]1O[C@@H](n2cnc3c(NCCCc4ccccc4)ncnc32)[C@H](O)[C@@H]1O)NCCc1ccccc1
inhibition (PRMT3; enzyme activity, inhibitor, fluorescence; 10 µM): 1.64%

O=C1N=C(N2CCCCN2)S/C1=C\c1ccc(F)cc1O
inhibition (Vasoactive intestinal polypeptide receptor 1 (VIPR1, Homo sapiens, UniProt P32241); ligand displacement, radioligand; 10 µM): 11%

Nc1ncnc2c1ncn2[C@@H]1O[C@H](CSCCNC(=O)NCc2ccccc2)[C@@H](O)[C@H]1O
inhibition (PRMT3; enzyme activity, inhibitor, radiometric; 10 µM): > 95%

CNC(=O)c1cc(Oc2ccc(NC(=O)Nc3ccc(Cl)c(C(F)(F)F)c3)cc2)ccn1
inhibition (Rps6ka1; enzyme activity, inhibitor; 10 µM): 19%

N=C(NCCCSC[C@H]1O[C@@H](n2cnc3c(NCCCc4ccccc4)ncnc32)[C@H](O)[C@@H]1O)NC1CCCCC1
inhibition (PRMT3; enzyme activity, inhibitor, fluorescence; 10 µM): -5.11%

O=C(Nc1ccc([N+](=O)[O-])cc1Cl)c1ccc2c(c1)OCO2
inhibition (MAOA; enzyme activity, inhibitor; 1 µM, 20 min): 9%

CN1CC(Oc2cnc(C#N)cc2-c2ccn3nc(NC(=O)C4CC4)cc3c2)C1
inhibition (CDKL2; enzyme activity, inhibitor; 1 µM): -18%

O=C(c1ccc(Cl)cc1)N(Cc1ccccc1)C1CCCCC1
inhibition (Kappa-type opioid receptor (Oprk1, Rattus norvegicus, UniProt P34975); ligand displacement, radioligand; 10 µM): 82%

CCN(CC)CCNC(=O)c1c(C)[nH]c(/C=C2\C(=O)Nc3ccc(F)cc32)c1C
inhibition (CDKL2; binding, competition with immobilised ligand; 10 µM): 92%

O=C(Nc1ccc([N+](=O)[O-])cc1[N+](=O)[O-])c1ccccc1O
inhibition (MAOA; enzyme activity, inhibitor; 1 µM, 20 min): 49%

COc1ccc(/C=C/C(=O)N2CCc3ccccc3C2)cc1OC
inhibition (MAOA; enzyme activity, inhibitor, fluorescence; 62.5 µM): 11.3%

N#Cc1cc(Cn2c(N3CCCC3)nc3ccccc32)ccc1F
inhibition (ADRA1A; ligand displacement; 10 µM): -11.7%

O=C(Nc1ccccc1)c1ccccc1O
inhibition (MAOA; enzyme activity, inhibitor; 1 µM, 20 min): 28%

CN(C)C1CCN(CC#Cc2nn(C3CCCC3)c3nc(NCc4ccccc4)ncc23)C1 (stereo not shown)
inhibition (Serine/threonine-protein kinase MARK2 (MARK2, Homo sapiens, UniProt Q7KZI7); enzyme activity, inhibitor, FRET; 0.1 µM): 4%

Cc1ccc(Nc2nccc(N(C)c3ccc4c(C)n(C)nc4c3)n2)cc1S(N)(=O)=O
inhibition (Rps6ka1; enzyme activity, inhibitor; 0.3 µM): 27%

Oc1cccc(Nc2nc(-c3ccc(F)cc3F)cs2)c1
inhibition (Histamine H2 receptor (HRH2, Homo sapiens, UniProt P25021); cell-free assay; 10 µM): -33.9%

N=C(NCCCSC[C@H]1O[C@@H](n2cnc3c(NCCCc4ccccc4)ncnc32)[C@H](O)[C@@H]1O)NCc1ccccc1
inhibition (PRMT3; enzyme activity, inhibitor, fluorescence; 10 µM): -4.37%

COc1ccc2c(c1)[C@H](NCCC(C)C)C[C@H]2c1ccc(Cl)c(Cl)c1 (relative stereo)
inhibition (GSR; enzyme activity, inhibitor; 25 µM): < 12%

COC(=O)CN=c1scc(-c2ccccc2)n1-c1ccccc1[N+](=O)[O-]
inhibition (LDHA; enzyme activity, inhibitor, fluorescence; 100 µM, pH 7.2): 53%

CCCNc1nc2ccccc2n1Cc1ccc(Cl)cc1
inhibition (ADRA1A; ligand displacement; 10 µM): -2.69%

O=C(Nc1ccc([N+](=O)[O-])cc1Cl)c1ccc2ccccc2c1
inhibition (MAOA; enzyme activity, inhibitor; 1 µM, 20 min): 11%

C#CCNC(=N)NCCCSC[C@H]1O[C@@H](n2cnc3c(NCCCc4ccccc4)ncnc32)[C@H](O)[C@@H]1O
inhibition (PRMT3; enzyme activity, inhibitor, fluorescence; 10 µM): 6.56%

CCN(CC)c1ccc(C2Nc3ccc(C(=O)c4ccccc4)cc3NC3=C2C(=O)CC(C)(C)C3)cc1 (stereo not shown)
inhibition (ADRA1A; ligand displacement, radioligand; 10 µM): 17%

O=C(Nc1cc(Cl)cc(Cl)c1)c1cc(Cl)ccc1O
inhibition (MAOA; enzyme activity, inhibitor; 1 µM, 20 min): 4%

COc1ccc(CN[C@@H]2C[C@@H](c3ccc(Cl)c(Cl)c3)c3ccccc32)cc1 (relative stereo)
inhibition (GSR; enzyme activity, inhibitor; 25 µM): < 12%
